# Compounds with a hit are over-represented: about 7.6% of the library has one in this group of screens.
# D1 mod: allosterically modulates the human D1 dopamine receptor; HEK293 D1, CRE-luciferase, dopamine EC30 potentiation; actives deviate in either direction; AID 641; P21728; B-score at 10 µM; 5.9% of 58,000 active;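 active means luminescence count or its row- and column-corrected plate score outside the 99.7% band of the plate's sample wells, on either side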
# Target sequence (P21728 whole entry, looked up): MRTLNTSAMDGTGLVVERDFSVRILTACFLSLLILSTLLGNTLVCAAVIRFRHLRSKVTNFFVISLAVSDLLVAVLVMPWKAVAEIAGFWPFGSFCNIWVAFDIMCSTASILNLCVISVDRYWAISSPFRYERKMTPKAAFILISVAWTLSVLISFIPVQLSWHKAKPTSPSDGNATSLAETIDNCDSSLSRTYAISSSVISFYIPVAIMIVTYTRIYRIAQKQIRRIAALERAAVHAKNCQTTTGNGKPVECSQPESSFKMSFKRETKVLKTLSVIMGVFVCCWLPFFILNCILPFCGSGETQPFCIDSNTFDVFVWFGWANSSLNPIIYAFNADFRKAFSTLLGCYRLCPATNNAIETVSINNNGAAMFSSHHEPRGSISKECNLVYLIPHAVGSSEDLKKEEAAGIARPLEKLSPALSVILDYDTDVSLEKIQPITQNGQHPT
# Jurkat tox 60K: cytotoxicity toward Jurkat cells | Jurkat E6.1 viability, ATP luminescence, 48 h | inhibition, % at 4 µM | 1.2% of 56,000 active | AID 463;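 active means inhibition above the mean inhibition of all tested compounds plus 3 SD, cut at about 28% in these data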
# M1 antagonist: antagonists of rat M1 muscarinic receptor; P08482; CHO-M1 cells, Fluo-4 calcium, ACh EC80 antagonist mode; active compounds read low; B-score at 10 µM; 3.4% of 64,000 active;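 active means calcium fluorescence response, raw or row-and-column corrected B-score, differing from the plate sample mean either way at a set confidence level, mostly lower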
# HEK293 NFkB inh: lowers PMA/ionomycin-induced NF-kB signal in HEK293 cells; HEK-293 NF-kB luciferase reporter, luminescence; inhibition, % at 3 µM; 0.21% of 62,000 active; AID 465;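 active means inhibition above the mean of all tested compounds plus 3 SD, cut at about 40% in these data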;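 further: 0% = stimulated DMSO wells and 100% = 10 µM reference inhibitor 5653914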
#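 System – HEK-293 cells with stable firefly luciferase reporter driven by four HIV NF-kB elements · Doses – one dose, 3 µM · Schedule – 1 h compound pre-incubation, 16 h PMA/ionomycin at 37 °C · Technique – luminescence from luciferase substrate reagent · Measure – percent inhibition normalized per plate to DMSO and reference-inhibitor controls · Replicates – tested once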
# hDAT+cocaine: modulates human dopamine transporter uptake under cocaine; 1.3% of 110,000 active; AID 449768; LLC-PK1 hDAT cells, [14C]-dopamine uptake with cocaine IC80; actives deviate in either direction; Q01959; B-score at 10 µM;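 active means Z score or B-score, a plate-position-corrected score, falls beyond the plate's 99.7% confidence bounds, in either direction; inactive means both scores lie inside the 99.7% bounds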;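 further: scored against the spread of the other compound wells on the same plate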
# M1 agonist: activates the M1 muscarinic receptor; CHO-M1 cells, Fluo-4 calcium fluorescence, agonist mode; active compounds read high; B-score at 10 µM; 3% of 64,000 active; AID 626;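 active means fluorescence rise, raw or as B-score row- and column-corrected plate score, outside the 99.7% band of its plate's samples, either direction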
# D1 mod confirm: D1 receptor (human) allosteric modulation, confirmed | shares compounds with D1 mod | HEK293 D1 CRE-luciferase, dopamine EC30 potentiation; active compounds read high | luminescence at 10 µM | 88% of 2,200 active | AID 642;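 active means luminescence in either of two replicates above the same-plate mean plus 3 SD of the low-dose dopamine control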
# D1 ag no DA: secondary test of D1 modulators: activity without dopamine. luminescence at 10 µM. HEK293 D1 CRE-luciferase, luminescence, no dopamine; active compounds read high. AID 646. shares compounds with D1 mod. 0.8% of 1,900 active; in the data active means luminescence above about 3900
# Isoprot counter: isoproterenol response counter-screen activity for D1 modulators; shares compounds with D1 mod; HEK293 D1 CRE-luciferase, isoproterenol EC30 counter-screen; calls only at 10 µM; 63% of 2,200 active; AID 647;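 active means luminescence in either replicate above plate mean of wells with a partly effective reference agonist dose plus 3 SD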;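 further: isoproterenol raises cAMP through native beta-adrenoceptor Gs so signal bypasses D1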
# An asterisk follows results filed as active; i = inactive; / = no result shown; + = active, no number.
SMILES,D1 mod,Jurkat tox 60K,M1 antagonist,HEK293 NFkB inh,hDAT+cocaine,M1 agonist,D1 mod confirm,D1 ag no DA,Isoprot counter
COC(=O)c1cc(C)sc1NC(=O)c1cccnc1,5.44*,3.0,-0.959,13.4,-0.572,0,16836*,1548,+
Cc1noc(C)c1C(=O)Nc1ccc(F)c(F)c1,/,/,/,/,-0.861,/,/,/,/
Cn1c(=O)n(CC(=O)N2CCOCC2)c2ccccc21,0.424,5.6,0.619,14.6,-0.689,-0.173,/,/,/
CN(CC(O)COc1ccc(OCC(O)CN(C)C2CCCCC2)cc1)C1CCCCC1 (stereo not drawn),-0.317,/,-0.643,/,-0.722,-0.912,/,/,/
CC1CCCCN1C(=O)CSc1nc(C2CC2)nc2c1cnn2-c1ccccc1 (stereo not drawn),4.01*,/,-0.322,13.4,-0.269,-0.844,7396*,1340,i
COc1ccc2cc3cc(C(=O)NCc4ccco4)oc3nc2c1,/,/,/,/,0.199,/,/,/,/
CCOC(=O)c1ccc(-n2c(C)nc3ccccc3c2=O)cc1,0.00929,0.1,0.583,5.8,1.81,-0.514,/,/,/
FC(F)Oc1ccc(-c2csc(Cc3nnc4n3CCCCC4)n2)cc1,2.84,12.1,-0.797,15.5,1.64,0.423,/,/,/
NC1=NC(c2ccc(Cl)cc2)n2c(nc3ccccc32)N1 (stereo not drawn),9.06*,7.7,-0.612,19.0,1.69,0.0144,11876*,1532,i
COc1ccc(-c2cc(C(F)F)n3ncc(C(=O)N4CCN(C(=O)c5ccco5)CC4)c3n2)cc1,9.36*,1.2,0.227,15.1,1.75,-0.0373,13496*,1536,+
Cn1nnnc1SCC(=O)N(C1CCCCC1)C1CCCCC1,-0.567,6.2,-1.43,14.0,0.157,-0.045,/,/,/
Nc1nc(SCc2ccc3c(c2)OCCO3)n[nH]1,4.9*,0.9,0.566,7.7,-0.039,-0.0107,9268*,1676,i
N#CCCn1c2ccccc2c2nc3ccccc3nc21,14.3*,-1.9,-0.962,10.8,-0.107,1.45,19256*,1672,+
Cc1ccc(N(CC(=O)NCc2ccc3c(c2)OCO3)S(C)(=O)=O)cc1,0.0489,-7.4,-0.403,10.7,0.0349,-0.192,/,/,/
CCOC(=O)C1=C(C)NC(=O)NC1c1cn(-c2ccccc2)nc1-c1cccs1 (stereo not drawn),2.75*,-2.5,-1.58,14.4,1.53,-0.785,10976*,1540,+
CCOC(=O)c1c(N)nn(C(=O)C(C)C)c1-c1ccccc1,6.8*,-4.0,0.276,12.6,-0.447,0.614,18276*,1576,+
Nc1nc(Cl)nc2c1ncn2[C@@H]1O[C@H](CO)[C@@H](O)[C@H]1O,23.7*,/,0.457,/,-0.569,0.662,16252*,5660*,+
Cc1ccccc1NC(=O)CN1CCC(n2nnc3ccccc32)CC1,/,/,/,/,0.697,/,/,/,/
Cc1onc(-c2ccccc2)c1C(=O)Nc1ccc(-c2nnc3n2CCCCC3)cc1,-0.831,-8.2,0.342,12.7,0.667,-0.0606,/,/,/
N#Cc1nc(-c2ccc(F)cc2)oc1NCc1ccccc1,5.66*,-11.4,0.144,-0.2,0.0305,0.14,8092*,1668,i
Cc1ccc(SCc2nc(-c3ccccc3)no2)cc1,-0.0272,4.2,-0.665,-0.5,-0.487,-0.914,/,/,/
COc1ccc(OC)c(-c2csc3nnc(SCC(=O)Nc4ccc(NC(C)=O)cc4)n23)c1,-1.09,-1.9,0.243,9.0,-0.159,1.07,/,/,/
C=CCn1cnc2scc(-c3ccc(CC)cc3)c2c1=O,/,/,/,/,1.97,/,/,/,/
Cc1ccnc(NC(=O)CSc2cc(=O)n(C)c3ccccc23)c1,-0.277,2.0,0.408,10.1,0.0861,0.772,/,/,/
CCOC(=O)Nc1ccccc1C(=O)N1CCOCC1,-0.373,5.2,/,-23.7,-1.42,/,/,/,/
SMILES,D1 mod,Jurkat tox 60K,M1 antagonist,HEK293 NFkB inh,hDAT+cocaine,M1 agonist,D1 mod confirm,D1 ag no DA,Isoprot counter
CCCC/C(O)=C1\C(=O)CC(C)(C)CC1=Nc1ccccc1OC,/,/,/,/,2.43,/,/,/,/
COc1ccc2c(C(F)(F)F)cc(=O)oc2c1C,4.78*,-12.5,0.0862,5.6,-0.00582,-0.253,6684*,1588,i
O=C(OCCN1C(=O)c2ccccc2C1=O)c1cc(S(=O)(=O)N2CCOCC2)ccc1F,12.2*,9.1,0.0322,10.5,-0.599,-0.842,9428*,1532,+
COc1ccc(-c2noc(CSc3nnc(CCc4ccccc4)n3-c3ccccc3)n2)cc1OC,7.23*,5.4,-1.43,7.2,2.4,-0.247,10480*,1584,+
Cc1sc2nc(C)n(/N=C/c3ccccc3O)c(=O)c2c1C,/,/,/,/,-0.472,/,/,/,/
C/C=C/Cn1c(SCc2ccc(Cl)cc2)nc2c1c(=O)[nH]c(=O)n2C,7.31*,6.0,-0.219,6.9,-0.122,0.746,13964*,1680,+
COc1ccc(-c2cc(C(F)(F)F)nc(SCC(=O)N3CC(C)OC(C)C3)n2)cc1OC (stereo not drawn),6.22*,-0.3,-0.184,2.3,-1.83,0.33,18852*,1628,+

# Bioassay records (PubChem)
